ChEMBL document CHEMBL1137305, “High antiplasmodial activity of novel plasmepsins I and II inhibitors” (J Med Chem, 2006)
Activity calls are given as the source filed them. No cut-off for these calls is given here.

Experiments:
Plasmepsin I = Plasmepsin I (Plasmodium falciparum, UniProt P39898); assay: Inhibition of Plasmodium falciparum recombinant PLM1
In short: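 Recombinant proPfPLM I from E. coli BL21 Star (DE3) pLysS inclusion bodies, refolded and purified by anion exchange and size exclusion. Initial rates of cleavage of chromogenic Lys-Pro-Ile-Leu-Phe-Nph-Arg-Leu read spectrophotometrically. Ki from fits: Morrison competitive tight-binding equation, or for weaker binders at least six substrate and two or more inhibitor levels, competitive model.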

Plasmepsin II = Plasmepsin II (Plasmodium falciparum, UniProt P46925); assay: Inhibition of Plasmodium falciparum recombinant PLM2
In short: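 Recombinant pro-PLM II (E. coli BL21(DE3) pLysS, refolded from inclusion bodies) activated in 100 mM sodium acetate pH 4.7, 37 °C, 90 min. Cleavage of Lys-Glu-Phe-Val-Phe-NPhe-Ala-Leu-Lys followed at 300 nm. Inhibitors at 1-100 nM, 1% DMSO final. Ki from IC50 via Cheng-Prusoff using Michaelis-Menten Km. Mean ± SD, at least two experiments in triplicate.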

Plasmodium falciparum [1] = assay: Antiplasmodial activity against chloroquine-sensitive Plasmodium falciparum D10; assay type: functional, organism-based
In short: (§1)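 P. falciparum (D10 and W2) grown in human A+ red cells, RPMI 1640 with 10% heat-inactivated A+ plasma, 37 °C, 1% O2/5% CO2/94% N2. Asynchronous cultures, 1-1.5% parasitemia, 1% hematocrit, exposed to serial dilutions (DMSO <1% final) for 72 h. IC50 is the mean of ≥3 experiments in duplicate.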

Plasmodium falciparum [2] = assay: Antiplasmodial activity against chloroquine-resistant Plasmodium falciparum W2; assay type: functional, organism-based; in short: as §1
[3] = target: Cathepsin D (Homo sapiens) (UniProt P07339); assay: Inhibition of human cathepsin D at 100 uM
[4] = target: Plasmepsin II (Plasmodium falciparum) (UniProt P46925); assay: Inhibition of Plasmodium falciparum PLM2-induced human hemoglobin cleavage by SDS-PAGE
In short: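 Hemoglobin (10 µg) digested by preactivated recombinant PLM II (200 ng) in 100 mM sodium acetate, pH 4.7, 37 °C, with vehicle or inhibitor for 0, 10, 30 and 60 min. Stopped with SDS loading dye, boiled 5 min, resolved on 18% polyacrylamide gel.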

[5] = target: Cathepsin D (Homo sapiens) (UniProt P07339); assay: Inhibition of human cathepsin D at 2 uM
[6] = target: Cathepsin D (Homo sapiens) (UniProt P07339); assay: Inhibition of human cathepsin D at 5 uM
[7] = Cytotoxicity against human skin fibroblast at 100 uM by MTT assay; assay type: cell-based
In short: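 Primary human skin-biopsy fibroblasts, 8 × 10⁴ per well, grown in DMEM with 10% fetal calf serum, 1% penicillin/streptomycin and 1% L-glutamine. Proliferation followed by MTT test with or without compounds up to 100 µM.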

Chain of Plasmepsin II (P46925 whole entry): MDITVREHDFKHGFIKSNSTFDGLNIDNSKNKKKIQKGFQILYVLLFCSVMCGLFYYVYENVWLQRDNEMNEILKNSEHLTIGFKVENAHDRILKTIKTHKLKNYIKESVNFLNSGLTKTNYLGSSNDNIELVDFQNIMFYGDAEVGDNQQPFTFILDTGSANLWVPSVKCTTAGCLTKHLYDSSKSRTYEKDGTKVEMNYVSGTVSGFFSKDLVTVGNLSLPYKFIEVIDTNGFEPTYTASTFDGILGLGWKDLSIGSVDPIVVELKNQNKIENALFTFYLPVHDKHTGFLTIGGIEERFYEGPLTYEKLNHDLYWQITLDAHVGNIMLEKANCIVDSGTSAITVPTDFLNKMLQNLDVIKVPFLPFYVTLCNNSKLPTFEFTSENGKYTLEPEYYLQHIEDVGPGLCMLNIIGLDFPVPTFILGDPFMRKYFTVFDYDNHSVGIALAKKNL
Chain of Cathepsin D (Homo sapiens) (P07339 65-162 limits assumed): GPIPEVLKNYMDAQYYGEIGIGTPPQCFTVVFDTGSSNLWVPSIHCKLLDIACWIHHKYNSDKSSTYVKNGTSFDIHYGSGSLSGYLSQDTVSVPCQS
Chain of Cathepsin D (Homo sapiens) (P07339 169-412 limits assumed): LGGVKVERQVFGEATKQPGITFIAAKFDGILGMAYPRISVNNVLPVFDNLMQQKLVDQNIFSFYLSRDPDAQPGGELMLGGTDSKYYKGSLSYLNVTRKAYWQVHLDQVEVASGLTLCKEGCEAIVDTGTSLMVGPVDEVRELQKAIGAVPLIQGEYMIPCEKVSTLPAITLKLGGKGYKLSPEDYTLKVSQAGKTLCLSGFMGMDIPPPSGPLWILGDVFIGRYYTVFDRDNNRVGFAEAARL
Chain of Plasmepsin II (Plasmodium falciparum) (P46925 125-453 limits assumed): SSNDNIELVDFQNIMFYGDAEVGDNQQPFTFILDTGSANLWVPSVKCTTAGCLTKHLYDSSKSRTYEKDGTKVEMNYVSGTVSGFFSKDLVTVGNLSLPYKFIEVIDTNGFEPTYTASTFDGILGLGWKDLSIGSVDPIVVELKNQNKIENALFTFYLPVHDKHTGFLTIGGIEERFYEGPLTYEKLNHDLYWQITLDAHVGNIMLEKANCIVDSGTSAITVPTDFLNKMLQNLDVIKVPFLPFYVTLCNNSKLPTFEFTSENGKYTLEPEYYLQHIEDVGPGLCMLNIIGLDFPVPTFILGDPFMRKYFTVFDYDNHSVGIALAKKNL
Chain of Plasmepsin I (P39898 whole entry): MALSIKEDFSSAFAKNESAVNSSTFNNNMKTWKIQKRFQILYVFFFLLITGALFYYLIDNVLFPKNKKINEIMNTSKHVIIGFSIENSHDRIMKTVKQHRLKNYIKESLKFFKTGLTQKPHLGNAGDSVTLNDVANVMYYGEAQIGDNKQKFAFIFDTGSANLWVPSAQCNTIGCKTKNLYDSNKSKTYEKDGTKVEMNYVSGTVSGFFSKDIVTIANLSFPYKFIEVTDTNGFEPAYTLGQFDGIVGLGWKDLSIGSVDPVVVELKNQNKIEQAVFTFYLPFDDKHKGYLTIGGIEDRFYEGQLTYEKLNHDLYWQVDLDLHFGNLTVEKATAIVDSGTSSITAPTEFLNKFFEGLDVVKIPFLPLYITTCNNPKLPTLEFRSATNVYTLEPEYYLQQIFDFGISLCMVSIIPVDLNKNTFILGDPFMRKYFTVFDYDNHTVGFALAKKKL

SMILES | Ki (Plasmepsin I) [nM] | Ki (Plasmepsin II) [nM] | IC50 (Plasmodium falciparum [1]) [nM] | IC50 (Plasmodium falciparum [2]) [nM] | inhibition [3] [%] | Activity [4] | inhibition [5] [%] | inhibition [6] [%] | Activity [7] [%]
CCCCNC(=O)C[C@H](O)[C@H](CC(C)C)NC(=O)[C@@H](NC(=O)c1ccc(Oc2ccc(C(=O)N[C@@H](CC(C)C)C(=O)N[C@@H](CCCCNC(=O)OC(C)(C)C)C(=O)NCCCC(C)Nc3cc(OC)cc4cccnc34)cc2)cc1)C(C)CC (some centres not stated) | 230 | 403 | 4050 | 3500 | – | – | – | – | –
CCCCNC(=O)C[C@H](O)[C@H](CC(C)C)NC(=O)[C@@H](NC(=O)c1ccc(Oc2ccc(C(=O)N[C@@H](CC(C)C)C(=O)N[C@@H](CCCCNC(=O)OC(C)(C)C)C(=O)OCCC)cc2)cc1)C(C)CC (some centres not stated) | 17 | 11 | 100 | 100 | 37 | Active | – | – | –
CCCCNC(=O)C[C@H](O)[C@H](CC(C)C)NC(=O)[C@@H](NC(=O)c1ccc(Oc2ccc(C(=O)N[C@@H](CC(C)C)C(=O)NCCCC(C)Nc3cc(OC)cc4cccnc34)cc2)cc1)[C@@H](C)CC (some centres not stated) | 765 | 12.1 | 700 | 500 | – | Active | 30 | – | –
CCCCNC(=O)C[C@H](O)[C@H](CC(C)C)NC(=O)[C@@H](NC(=O)COc1ccc2ccccc2c1)[C@@H](C)CC | 727 | 58.9 | 22700 | 15400 | – | – | – | – | –
CCCCNC(=O)C[C@H](O)[C@H](CC(C)C)NC(=O)[C@@H](NC(=O)c1ccc(Oc2ccc(C(=O)N[C@@H](CC(C)C)C(=O)N[C@@H](C)C(=O)NCCCC(C)Nc3cc(OC)cc4cccnc34)cc2)cc1)[C@@H](C)CC (some centres not stated) | 74 | 26.3 | 200 | 300 | – | Active | – | 50 | 15
CCCCNC(=O)C[C@H](O)[C@H](CC(C)C)NC(=O)[C@@H](NC(=O)c1ccc(Oc2ccc(C(=O)N[C@@H](C)C(=O)N[C@@H](C)C(=O)NCCCC(C)Nc3cc(OC)cc4cccnc34)cc2)cc1)[C@@H](C)CC (some centres not stated) | 1 | 3.9 | 1300 | 1200 | – | – | – | – | –
CCCCNC(=O)C[C@H](O)[C@H](CC(C)C)NC(=O)[C@@H](NC(=O)c1ccc(Oc2ccc(C(=O)N[C@@H](CC(C)C)C(=O)N[C@@H](CC(C)C)C(=O)NCCCC(C)Nc3cc(OC)cc4cccnc34)cc2)cc1)C(C)CC (some centres not stated) | 58 | 103 | 3600 | 1700 | – | – | – | – | –
CCCCNC(=O)C[C@H](O)[C@H](CC(C)C)NC(=O)[C@@H](NC(=O)c1ccc(Oc2ccc(C(=O)N[C@@H](CC(C)C)C(=O)N[C@@H](CCCCN)C(=O)OCCC)cc2)cc1)C(C)CC (some centres not stated) | 11 | 9.9 | 4500 | 3800 | – | – | – | – | –
CCCCNC(=O)C[C@H](O)[C@H](CC(C)C)NC(=O)[C@@H](NC(=O)c1ccc(Oc2ccc(C(=O)NCCCC(C)Nc3cc(OC)cc4cccnc34)cc2)cc1)[C@@H](C)CC (some centres not stated) | 81 | 11.2 | 2200 | 2000 | – | – | – | – | –
CCCCNC(=O)C[C@H](O)[C@H](CC(C)C)NC(=O)[C@@H](NC(=O)c1ccc(Oc2ccc(C(=O)N[C@@H](C)C(=O)N[C@@H](CCCCN)C(=O)NCCCC(C)Nc3cc(OC)cc4cccnc34)cc2)cc1)[C@@H](C)CC (some centres not stated) | 33 | 10.6 | 800 | 1400 | – | – | – | – | –
